# Legend:
# Streptococcus pneumoniae [1] = test: Antibacterial activity against macrolide-resistant Streptococcus pneumoniae 2686 harboring mutation in L4 ribosomal protein after overnight incubation by agar dilution method; type: functional
# Streptococcus pyogenes [2] = test: Antibacterial activity against macrolide-resistant Streptococcus pyogenes harboring erm(B) gene after overnight incubation by agar dilution method; type: functional
# Outline: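 Agar dilution MICs on Mueller-Hinton agar with 5% sheep blood. Inoculum 10^4 CFU/spot, incubated overnight at 35°C in ambient air. Clinical S. pneumoniae or group A streptococcal isolates; resistance genotypes (erm(B), erm(A), mef(A)/mef(E)) were assigned by PCR. S. pneumoniae ATCC 49619 served as QC strain in each run. Range, MIC50 and MIC90 reported per phenotype group.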
# Streptococcus pyogenes [3] = test: Antibacterial activity against macrolide-resistant Streptococcus pyogenes 2094 harboring erm(A) gene after 22 passages and 10 compound-free subculturing by retest method
# Streptococcus pyogenes [4] = test: Antibacterial activity against macrolide-resistant Streptococcus pyogenes 2368 harboring erm(B) gene after 18 passages and 10 compound-free subculturing by retest method
# Streptococcus pneumoniae [5] = test: Antibacterial activity against macrolide-susceptible Streptococcus pneumoniae 7127 harboring S20N mutation in L4 ribosomal protein and A105V mutation in L22 ribosomal protein after 29 passages and 10 compound-free subculturing by retest method; type: functional
# Streptococcus pyogenes [6] = test: Antibacterial activity against macrolide-resistant Streptococcus pyogenes 2094 harboring erm(A) gene after 5 passages and 10 compound-free subculturing by retest method
# Streptococcus pneumoniae [7] = test: Antibacterial activity against macrolide-resistant Streptococcus pneumoniae 2686 harboring mutation in L4 ribosomal protein after 14 passages and 10 compound-free subculturing by retest method; type: functional
# Streptococcus pneumoniae [8] = test: Antibacterial activity against penicillin-intermediate Streptococcus pneumoniae after overnight incubation by agar dilution method; type: functional
# Outline: (§1)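 Agar dilution on Mueller-Hinton agar supplemented with 5% sheep blood, inoculum 10^4 CFU/spot, read after overnight incubation at 35°C in ambient air. Clinical isolates with defined genotypes; S. pneumoniae ATCC 49619 quality control strain included in each run. MIC50/MIC90 are MICs inhibiting 50% and 90% of isolates.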
# Streptococcus pneumoniae [9] = test: Antibacterial activity against macrolide-resistant Streptococcus pneumoniae 1076 harboring erm(B) and mef(A) gene after 14 passages and 10 compound-free subculturing by retest method; type: functional
# Outline: (§2)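 Multistep selection by daily serial passage in subinhibitory drug concentrations. Medium was cation-adjusted Mueller-Hinton broth plus 5% lysed horse blood. Each day the next inoculum came from the tube 1–2 dilutions below the MIC whose turbidity matched the growth control, for up to 50 days. Clone MICs by CLSI macrodilution; identity to the parent confirmed by SmaI PFGE.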
# Streptococcus pyogenes [10] = test: Antibacterial activity against macrolide-resistant Streptococcus pyogenes 2368 harboring erm(B) gene after 6 passages and 10 compound-free subculturing by retest method
# Streptococcus pneumoniae [11] = test: Antibacterial activity against macrolide-susceptible Streptococcus pneumoniae 7127 harboring S20N mutation in L4 ribosomal protein and A105V mutation in L22 ribosomal protein after 38 passages and 10 compound-free subculturing by retest method; type: functional
# Streptococcus pyogenes [12] = test: Antibacterial activity against macrolide-resistant Streptococcus pyogenes 2094 harboring erm(A) gene after overnight incubation by agar dilution method
# Streptococcus pneumoniae [13] = test: Antibacterial activity against macrolide-resistant Streptococcus pneumoniae 2686 harboring mutation in L4 ribosomal protein after 22 passages and 10 compound-free subculturing by retest method; type: functional
# Streptococcus pneumoniae [14] = test: Antibacterial activity against macrolide-susceptible Streptococcus pneumoniae 7127 harboring S20N mutation in L4 ribosomal protein and A105V mutation in L22 ribosomal protein after 16 passages and 10 compound-free subculturing by retest method; type: functional
# Streptococcus pyogenes [15] = test: Antibacterial activity against macrolide-resistant Streptococcus pyogenes 2011 harboring mef(A) gene after overnight incubation by agar dilution method
# Streptococcus pyogenes [16] = test: Antibacterial activity against macrolide-resistant Streptococcus pyogenes 2368 harboring erm(B) gene after overnight incubation by agar dilution method
# Streptococcus pneumoniae [17] = test: Antibacterial activity against macrolide-resistant Streptococcus pneumoniae 1635 harboring erm(A) gene after overnight incubation by agar dilution method; type: functional
# Streptococcus pneumoniae [18] = test: Antibacterial activity against penicillin-susceptible Streptococcus pneumoniae after overnight incubation by agar dilution method; type: functional
# Outline: (§3)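 Agar dilution on Mueller-Hinton agar supplemented with 5% sheep blood. Inoculum 10^4 CFU/spot, incubated overnight at 35°C in ambient air. Test strains were clinical pneumococcal isolates. S. pneumoniae ATCC 49619 was included as the quality control strain in each run. MIC range, MIC50 and MIC90 were reported for each susceptibility category.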
# Streptococcus pneumoniae [19] = test: Antibacterial activity against Streptococcus pneumoniae harboring mutation in 23S rRNA after overnight incubation by agar dilution method; type: functional
# Outline: (§4)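 Clinical isolates collected 1998–2008, with macrolide-resistance genes confirmed by PCR. MICs by agar dilution on Mueller-Hinton agar with 5% sheep blood. Inoculum 10^4 CFU/spot, incubated overnight at 35°C in ambient air. S. pneumoniae ATCC 49619 was the quality-control strain in every run.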
# Streptococcus pneumoniae [20] = test: Antibacterial activity against Streptococcus pneumoniae harboring erm(A) gene after overnight incubation by agar dilution method; type: functional; outline: as §4
# Streptococcus pyogenes [21] = test: Antibacterial activity against Streptococcus pyogenes harboring erm(A) gene after overnight incubation by agar dilution method; type: functional; outline: as §4
# Streptococcus pneumoniae [22] = test: Antibacterial activity against quinolone-susceptible Streptococcus pneumoniae after overnight incubation by agar dilution method; type: functional; outline: as §3
# Streptococcus pneumoniae [23] = test: Antibacterial activity against macrolide-resistant Streptococcus pneumoniae 1076 harboring erm(B) and mef(A) gene after 18 passages and 10 compound-free subculturing by retest method; type: functional; outline: as §2
# Streptococcus pneumoniae [24] = test: Antibacterial activity against macrolide-resistant Streptococcus pneumoniae 24 harboring erm(B) gene after overnight incubation by agar dilution method; type: functional
# Streptococcus pyogenes [25] = test: Antibacterial activity against macrolide-susceptible Streptococcus pyogenes after overnight incubation by agar dilution method; type: functional; outline: as §1
# Streptococcus pneumoniae [26] = test: Antibacterial activity against quinolone-resistant Streptococcus pneumoniae after overnight incubation by agar dilution method; type: functional; outline: as §3
# Streptococcus pneumoniae [27] = test: Antibacterial activity against macrolide-resistant Streptococcus pneumoniae 1076 harboring erm(B) and mef(A) gene after overnight incubation by agar dilution method; type: functional
# Streptococcus pyogenes [28] = test: Antibacterial activity against macrolide-resistant Streptococcus pyogenes 2094 harboring erm(A) gene after 34 passages and 10 compound-free subculturing by retest method
smiles,measurement,setting,value
CC[C@H]1OC(=O)[C@H](C)[C@@H](O[C@H]2C[C@@](C)(OC)[C@@H](O)[C@H](C)O2)[C@H](C)[C@@H](O[C@@H]2O[C@H](C)C[C@H](N(C)C)[C@H]2O)[C@](C)(O)C[C@@H](C)CN(C)[C@H](C)[C@@H](O)[C@]1(C)O [AZITHROMYCIN],MIC,Streptococcus pneumoniae [1],> 64 µg/mL
same,MIC50,Streptococcus pyogenes [2],> 64 µg/mL
same,MIC90,Streptococcus pyogenes [2],> 64 µg/mL
same,MIC,Streptococcus pyogenes [3],> 64 µg/mL
same,MIC,Streptococcus pyogenes [4],> 64 µg/mL
same,MIC,Streptococcus pneumoniae [5],1 µg/mL
same,MIC,Streptococcus pyogenes [6],> 64 µg/mL
same,MIC,Streptococcus pneumoniae [7],> 64 µg/mL
same,MIC50,Streptococcus pneumoniae [8],> 64 µg/mL
same,MIC90,Streptococcus pneumoniae [8],> 64 µg/mL
same,MIC,Streptococcus pneumoniae [9],> 64 µg/mL
same,MIC,Streptococcus pyogenes [10],> 64 µg/mL
same,MIC,Streptococcus pneumoniae [11],0.06 µg/mL
same,MIC,Streptococcus pyogenes [12],4 µg/mL
same,MIC,Streptococcus pneumoniae [13],> 64 µg/mL
same,MIC,Streptococcus pneumoniae [14],0.06 µg/mL
same,MIC,Streptococcus pyogenes [15],4 µg/mL
same,MIC,Streptococcus pyogenes [16],> 64 µg/mL
same,MIC,Streptococcus pneumoniae [17],2 µg/mL
same,MIC50,Streptococcus pneumoniae [18],4 µg/mL
same,MIC90,Streptococcus pneumoniae [18],> 64 µg/mL
same,MIC,Streptococcus pneumoniae [19],32 µg/mL
same,MIC,Streptococcus pneumoniae [20],2 µg/mL
same,MIC50,Streptococcus pyogenes [21],16 µg/mL
same,MIC90,Streptococcus pyogenes [21],> 64 µg/mL
same,MIC50,Streptococcus pneumoniae [22],> 64 µg/mL
same,MIC90,Streptococcus pneumoniae [22],> 64 µg/mL
same,MIC,Streptococcus pneumoniae [23],> 64 µg/mL
same,MIC,Streptococcus pneumoniae [24],> 64 µg/mL
same,MIC50,Streptococcus pyogenes [25],0.125 µg/mL
same,MIC90,Streptococcus pyogenes [25],0.25 µg/mL
same,MIC50,Streptococcus pneumoniae [26],0.125 µg/mL
same,MIC,Streptococcus pneumoniae [27],> 64 µg/mL
same,MIC,Streptococcus pyogenes [28],16 µg/mL
